From ChEMBL document CHEMBL5058577, “EUbOPEN Chemogenomics Library 2 (Multiplex)” (2022)

Test system: U2OS
Experiment: Multiplex assay against U2OS
Type: toxicity, cell-based
Details: human
Outline: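 At seeding, live cells were stained with Hoechst33342, BioTracker Green Microtubule Cytoskeleton Dye, MitoTracker Red and Annexin V Alexa Fluor 680. After compound addition they were imaged on a CQ1 microscope at 37°C and 5% CO2, and CellPathfinder machine-learning gating sorted them into Hoechst high-intensity objects or normal cells, with normal cells further split into healthy, pyknosed or fragmented nuclei and pyknosed cells into mitotic or apoptotic. Tubulin, mitochondrial-mass and membrane-permeability phenotypes are given as per cents of cells with healthy nuclei.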

[1] = 12 h, 1 µM, compound concentration 1 uM, replicate 1
[2] = 12 h, 1 µM, compound concentration 1 uM, replicate 2
[3] = 12 h, 10 µM, compound concentration 10 uM, replicate 1
[4] = 12 h, 10 µM, compound concentration 10 uM, replicate 2
[5] = 24 h, 1 µM, compound concentration 1 uM, replicate 1
[6] = 24 h, 1 µM, compound concentration 1 uM, replicate 2
[7] = 24 h, 10 µM, compound concentration 10 uM, replicate 1
[8] = 24 h, 10 µM, compound concentration 10 uM, replicate 2
[9] = 48 h, 1 µM, compound concentration 1 uM, replicate 1
[10] = 48 h, 1 µM, compound concentration 1 uM, replicate 2
[11] = 48 h, 10 µM, compound concentration 10 uM, replicate 1
[12] = 48 h, 10 µM, compound concentration 10 uM, replicate 2

## NCCc1cn(S(=O)(=O)c2c(Cl)nc3sccn23)c2ccccc12.O=C(O)C(=O)O
[1]
  Population Apoptotic (%): 66%
  Population Fragmented Nuclei (%): 30%
  Population Healthy Nuclei (%): 58%
  Population Hoechst High Intensity Objects (%): 1%
  Population Membrane Permeable-Phenotype (%): 9%
  Population Mitochondria Different-Phenotype (%): 6%
  Population Mitotic Cells (%): 33%
  Population Normal (%): 98%
  Population Pyknosed Nuclei (%): 10%
  Population Tubulin-Different-Phenotype (%): 6%
  Total Cell Count: 280
[2]
  Population Apoptotic (%): 81%
  Population Fragmented Nuclei (%): 17%
  Population Healthy Nuclei (%): 72%
  Population Membrane Permeable-Phenotype (%): 4%
  Population Mitochondria Different-Phenotype (%): 8%
  Population Mitotic Cells (%): 18%
  Population Pyknosed Nuclei (%): 9%
  Total Cell Count: 116
[3]
  Population Apoptotic (%): 71%
  Population Fragmented Nuclei (%): 26%
  Population Healthy Nuclei (%): 42%
  Population Hoechst High Intensity Objects (%): 5%
  Population Membrane Permeable-Phenotype (%): 42%
  Population Mitochondria Different-Phenotype (%): 60%
  Population Mitotic Cells (%): 28%
  Population Normal (%): 94%
  Population Pyknosed Nuclei (%): 30%
  Population Tubulin-Different-Phenotype (%): 59%
  Total Cell Count: 221
[4]
  Population Apoptotic (%): 82%
  Population Fragmented Nuclei (%): 20%
  Population Healthy Nuclei (%): 53%
  Population Hoechst High Intensity Objects (%): 4%
  Population Membrane Permeable-Phenotype (%): 30%
  Population Mitochondria Different-Phenotype (%): 71%
  Population Mitotic Cells (%): 17%
  Population Normal (%): 95%
  Population Pyknosed Nuclei (%): 26%
  Population Tubulin-Different-Phenotype (%): 50%
  Total Cell Count: 115
[5]
  Population Apoptotic (%): 69%
  Population Fragmented Nuclei (%): 25%
  Population Healthy Nuclei (%): 66%
  Population Hoechst High Intensity Objects (%): 1%
  Population Membrane Permeable-Phenotype (%): 6%
  Population Mitochondria Different-Phenotype (%): 5%
  Population Mitotic Cells (%): 30%
  Population Normal (%): 98%
  Population Pyknosed Nuclei (%): 8%
  Population Tubulin-Different-Phenotype (%): 3%
  Total Cell Count: 326
[6]
  Population Apoptotic (%): 78%
  Population Fragmented Nuclei (%): 20%
  Population Healthy Nuclei (%): 70%
  Population Membrane Permeable-Phenotype (%): 9%
  Population Mitochondria Different-Phenotype (%): 7%
  Population Mitotic Cells (%): 21%
  Population Pyknosed Nuclei (%): 9%
  Population Tubulin-Different-Phenotype (%): 7%
  Total Cell Count: 151
[7]
  Population Apoptotic (%): 83%
  Population Fragmented Nuclei (%): 29%
  Population Healthy Nuclei (%): 38%
  Population Hoechst High Intensity Objects (%): 6%
  Population Membrane Permeable-Phenotype (%): 26%
  Population Mitochondria Different-Phenotype (%): 63%
  Population Mitotic Cells (%): 16%
  Population Normal (%): 93%
  Population Pyknosed Nuclei (%): 31%
  Population Tubulin-Different-Phenotype (%): 26%
  Total Cell Count: 240
[8]
  Population Apoptotic (%): 86%
  Population Fragmented Nuclei (%): 20%
  Population Healthy Nuclei (%): 46%
  Population Hoechst High Intensity Objects (%): 3%
  Population Mitochondria Different-Phenotype (%): 67%
  Population Mitotic Cells (%): 13%
  Population Normal (%): 96%
  Population Pyknosed Nuclei (%): 33%
  Population Tubulin-Different-Phenotype (%): 38%
  Total Cell Count: 116
[9]
  Population Apoptotic (%): 81%
  Population Fragmented Nuclei (%): 21%
  Population Healthy Nuclei (%): 70%
  Population Hoechst High Intensity Objects (%): 1%
  Population Membrane Permeable-Phenotype (%): 5%
  Population Mitochondria Different-Phenotype (%): 4%
  Population Mitotic Cells (%): 18%
  Population Normal (%): 98%
  Population Pyknosed Nuclei (%): 8%
  Population Tubulin-Different-Phenotype (%): 2%
  Total Cell Count: 454
[10]
  Population Apoptotic (%): 85%
  Population Healthy Nuclei (%): 66%
  Population Hoechst High Intensity Objects (%): 6%
  Population Membrane Permeable-Phenotype (%): 10%
  Population Mitochondria Different-Phenotype (%): 7%
  Population Mitotic Cells (%): 14%
  Population Normal (%): 93%
  Population Pyknosed Nuclei (%): 12%
  Population Tubulin-Different-Phenotype (%): 7%
  Total Cell Count: 182
[11]
  Population Apoptotic (%): 92%
  Population Fragmented Nuclei (%): 37%
  Population Healthy Nuclei (%): 27%
  Population Hoechst High Intensity Objects (%): 7%
  Population Membrane Permeable-Phenotype (%): 25%
  Population Mitochondria Different-Phenotype (%): 56%
  Population Mitotic Cells (%): 7%
  Population Normal (%): 92%
  Population Pyknosed Nuclei (%): 35%
  Population Tubulin-Different-Phenotype (%): 25%
  Total Cell Count: 241
[12]
  Population Fragmented Nuclei (%): 29%
  Population Healthy Nuclei (%): 34%
  Population Membrane Permeable-Phenotype (%): 42%
  Population Mitochondria Different-Phenotype (%): 65%
  Population Tubulin-Different-Phenotype (%): 42%
  Total Cell Count: 127
